Measurements published in ChEMBL document CHEMBL3588757, “Structure-based design, synthesis and biological testing of piperazine-linked bis-epipodophyllotoxin etoposide analogs” (Bioorg Med Chem, 2015).

Assays:
OVCAR-5 [1] = assay: Cytotoxicity against human OVCAR5 cells assessed as cell growth at 0.005 uM by SRB assay; assay type: functional; details: read-out: Activity
SF-539 = assay: Cytotoxicity against human SF539 cells assessed as cell growth at 5 uM by SRB assay; assay type: functional; details: read-out: Activity
K562 = assay: Cytotoxicity against human K562 cells assessed as cell growth inhibition after 72 hrs by MTS assay; assay type: functional, cell-based; details: K562, 72 h
DU-145 [2] = assay: Cytotoxicity against human DU145 cells assessed as cell growth at 0.5 uM by SRB assay; assay type: functional; details: read-out: Activity
Outline: (§1)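 Measured in the NCI-60 human tumour cell line panel using five-dose testing. Growth was recorded at each dose for each cell line, and a GI50 was derived for each line.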

MDA-MB-231 = assay: Cytotoxicity against human MDA-MB-231/ATCC cells assessed as cell growth at 50 uM by SRB assay; assay type: functional; details: read-out: Activity
MOLT-4 [3] = assay: Cytotoxicity against human MOLT4 cells assessed as cell growth at 0.05 uM by SRB assay; assay type: functional; details: read-out: Activity
NCI-H460 [4] = assay: Cytotoxicity against human NCI-H460 cells assessed as cell growth at 0.005 uM by SRB assay; assay type: functional; details: read-out: Activity
ACHN [5] = assay: Cytotoxicity against human ACHN cells assessed as cell growth at 0.05 uM by SRB assay; assay type: functional; details: read-out: Activity
SF-295 = assay: Cytotoxicity against human SF295 cells assessed as cell growth at 5 uM by SRB assay; assay type: functional; details: read-out: Activity
COLO 205 = assay: Cytotoxicity against human COLO205 cells by SRB assay; assay type: functional
RPMI-8226 = assay: Cytotoxicity against human RPMI8226 cells assessed as cell growth at 0.005 uM by SRB assay; assay type: functional; details: read-out: Activity
MOLT-4 [6] = assay: Cytotoxicity against human MOLT4 cells assessed as cell growth at 5 uM by SRB assay; assay type: functional; details: read-out: Activity
T47D = assay: Cytotoxicity against human T47D cells assessed as cell growth at 50 uM by SRB assay; assay type: functional; details: read-out: Activity
CAKI-1 = assay: Cytotoxicity against human Caki1 cells by SRB assay; assay type: functional
HCC 2998 = assay: Cytotoxicity against human HCC2998 cells assessed as cell growth at 5 uM by SRB assay; assay type: functional; details: read-out: Activity; outline: as §1
NCI-H23 = assay: Cytotoxicity against human NCI-H23 cells assessed as cell growth at 0.05 uM by SRB assay; assay type: functional; details: read-out: Activity
NCI-H522 = assay: Cytotoxicity against human NCI-H522 cells assessed as cell growth at 0.05 uM by SRB assay; assay type: functional; details: read-out: Activity
MOLT-4 [7] = assay: Cytotoxicity against human MOLT4 cells by SRB assay; assay type: functional
Outline: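 NCI-60 panel screen; 5-dose testing giving GI50 per cell line, plus a single 10 µM one-dose test. Method details not given beyond the NCI screen.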

OVCAR-3 = assay: Cytotoxicity against human OVCAR3 cells assessed as cell growth at 0.5 uM by SRB assay; assay type: functional; details: read-out: Activity
NCI-H460 [8] = assay: Cytotoxicity against human NCI-H460 cells assessed as cell growth at 5 uM by SRB assay; assay type: functional; details: read-out: Activity
SK-OV-3 = assay: Cytotoxicity against human SKOV3 cells assessed as cell growth at 0.005 uM by SRB assay; assay type: functional; details: read-out: Activity
U-251 [9] = assay: Cytotoxicity against human U251 cells assessed as cell growth at 0.05 uM by SRB assay; assay type: functional; details: read-out: Activity
BT-549 = assay: Cytotoxicity against human BT549 cells assessed as cell growth at 0.005 uM by SRB assay; assay type: functional; details: read-out: Activity
TK-10 = assay: Cytotoxicity against human TK10 cells assessed as cell growth at 0.5 uM by SRB assay; assay type: functional; details: read-out: Activity
IGROV-1 = assay: Cytotoxicity against human IGROV1 cells assessed as cell growth at 50 uM by SRB assay; assay type: functional; details: read-out: Activity
ACHN [10] = assay: Cytotoxicity against human ACHN cells by SRB assay; assay type: functional
HCT-116 = assay: Cytotoxicity against human HCT116 cells by SRB assay; assay type: functional; outline: as §1
SNB-75 [11] = assay: Cytotoxicity against human SNB75 cells assessed as cell growth at 0.5 uM by SRB assay; assay type: functional; details: read-out: Activity
MDA-MB-468 [12] = assay: Cytotoxicity against human MDA-MB-468 cells assessed as cell growth at 5 uM by SRB assay; assay type: functional; details: read-out: Activity
OVCAR-8 = assay: Cytotoxicity against human OVCAR8 cells assessed as cell growth at 0.05 uM by SRB assay; assay type: functional; details: read-out: Activity
[13] = Cytotoxicity against human Hs578T cells assessed as cell growth at 5 uM by SRB assay; assay type: functional; details: Hs-578T, read-out: Activity; outline: as §1
UACC-257 = assay: Cytotoxicity against human UACC257 cells assessed as cell growth at 0.5 uM by SRB assay; assay type: functional; details: read-out: Activity
SK-MEL-5 = assay: Cytotoxicity against human SK-MEL-5 cells assessed as cell growth at 50 uM by SRB assay; assay type: functional; details: read-out: Activity
SNB-75 [14] = assay: Cytotoxicity against human SNB75 cells assessed as cell growth at 5 uM by SRB assay; assay type: functional; details: read-out: Activity
U-251 [15] = assay: Cytotoxicity against human U251 cells assessed as cell growth at 50 uM by SRB assay; assay type: functional; details: read-out: Activity
DU-145 [16] = assay: Cytotoxicity against human DU145 cells assessed as cell growth at 50 uM by SRB assay; assay type: functional; details: read-out: Activity; outline: as §1
OVCAR-5 [17] = assay: Cytotoxicity against human OVCAR5 cells assessed as cell growth at 0.5 uM by SRB assay; assay type: functional; details: read-out: Activity
SNB-19 = assay: Cytotoxicity against human SNB19 cells assessed as cell growth at 0.05 uM by SRB assay; assay type: functional; details: read-out: Activity
SK-MEL-2 = assay: Cytotoxicity against human SK-MEL-2 cells assessed as cell growth at 0.05 uM by SRB assay; assay type: functional; details: read-out: Activity
SW-620 = assay: Cytotoxicity against human SW620 cells assessed as cell growth at 0.05 uM by SRB assay; assay type: functional; details: read-out: Activity
SNB-75 [18] = assay: Cytotoxicity against human SNB75 cells assessed as cell growth at 0.005 uM by SRB assay; assay type: functional; details: read-out: Activity
SK-MEL-28 = assay: Cytotoxicity against human SK-MEL-28 cells assessed as cell growth at 50 uM by SRB assay; assay type: functional; details: read-out: Activity
MDA-MB-468 [19] = assay: Cytotoxicity against human MDA-MB-468 cells assessed as cell growth at 0.05 uM by SRB assay; assay type: functional; details: read-out: Activity
M14 = assay: Cytotoxicity against human M14 cells assessed as cell growth at 0.005 uM by SRB assay; assay type: functional; details: read-out: Activity
[20] = read-out: LC50 (the source's name)
[21] = read-out: pLC50 (the source's name) (converted)

What does the source list for `COc1cc([C@@H]2c3cc4c(cc3[C@@H](NC(=O)CN3CCN(CCCCCCN5CCN(CC(=O)N[C@@H]6c7cc8c(cc7[C@@H](c7cc(OC)c(O)c(OC)c7)[C@H]7C(=O)OC[C@@H]76)OCO8)CC5)CC3)[C@H]3COC(=O)[C@H]23)OCO4)cc(OC)c1O`?
growth at 0.005 µM (OVCAR-5 [1]): 93%; growth at 5 µM (SF-539): 12%; IC50 (K562): 0.041 µM; growth at 0.5 µM (DU-145 [2]): 89%; growth at 50 µM (MDA-MB-231): 13%; growth at 0.05 µM (MOLT-4 [3]): 105%; growth at 0.005 µM (NCI-H460 [4]): 100%; growth at 0.05 µM (ACHN [5]): 98%; growth at 5 µM (SF-295): 50%; GI50 (COLO 205; read-out: GI50): 5.79 µM; CC50 (COLO 205; [20]): > 50 µM; TGI (COLO 205; read-out: TGI): 44.7 µM; GI50 (COLO 205; read-out: pGI50 (converted)): 5.75 µM; CC50 (COLO 205; [21]): > 50.1 µM; TGI (COLO 205; read-out: pTGI (converted)): 44.7 µM; growth at 0.005 µM (RPMI-8226): 102%; growth at 5 µM (MOLT-4 [6]): 6%; growth at 50 µM (T47D): 2%; GI50 (CAKI-1; read-out: GI50): > 50 µM; CC50 (CAKI-1; [20]): > 50 µM; TGI (CAKI-1; read-out: TGI): > 50 µM; GI50 (CAKI-1; read-out: pGI50 (converted)): > 50.1 µM; CC50 (CAKI-1; [21]): > 50.1 µM; TGI (CAKI-1; read-out: pTGI (converted)): > 50.1 µM; growth at 5 µM (HCC 2998): 73%; growth at 0.05 µM (NCI-H23): 102%; growth at 0.05 µM (NCI-H522): 99%; GI50 (MOLT-4 [7]; read-out: GI50): 0.233 µM; CC50 (MOLT-4 [7]; [20]): > 50 µM; TGI (MOLT-4 [7]; read-out: TGI): > 50 µM; GI50 (MOLT-4 [7]; read-out: pGI50 (converted)): 0.234 µM; CC50 (MOLT-4 [7]; [21]): > 50.1 µM; TGI (MOLT-4 [7]; read-out: pTGI (converted)): > 50.1 µM; growth at 0.5 µM (OVCAR-3): 103%; growth at 5 µM (NCI-H460 [8]): 11%; growth at 0.005 µM (SK-OV-3): 104%; growth at 0.05 µM (U-251 [9]): 101%; growth at 0.005 µM (BT-549): 86%; growth at 0.5 µM (TK-10): 89%; growth at 50 µM (IGROV-1): 47%; GI50 (ACHN [10]; read-out: GI50): 22.3 µM; CC50 (ACHN [10]; [20]): > 50 µM; TGI (ACHN [10]; read-out: TGI): > 50 µM; GI50 (ACHN [10]; read-out: pGI50 (converted)): 22.4 µM; CC50 (ACHN [10]; [21]): > 50.1 µM; TGI (ACHN [10]; read-out: pTGI (converted)): > 50.1 µM; GI50 (HCT-116; read-out: GI50): 1.63 µM; CC50 (HCT-116; [20]): > 50 µM; TGI (HCT-116; read-out: TGI): > 50 µM; GI50 (HCT-116; read-out: pGI50 (converted)): 1.62 µM; CC50 (HCT-116; [21]): > 50.1 µM; TGI (HCT-116; read-out: pTGI (converted)): > 50.1 µM; growth at 0.5 µM (SNB-75 [11]): 61%; growth at 5 µM (MDA-MB-468 [12]): 22%; growth at 0.05 µM (OVCAR-8): 108%; growth at 5 µM [13]: 64%; growth at 0.5 µM (UACC-257): 108%; growth at 50 µM (SK-MEL-5): 9%; growth at 5 µM (SNB-75 [14]): 22%; growth at 50 µM (U-251 [15]): -10%; growth at 50 µM (DU-145 [16]): 7%; growth at 0.5 µM (OVCAR-5 [17]): 86%; growth at 0.05 µM (SNB-19): 95%; growth at 0.05 µM (SK-MEL-2): 100%; growth at 0.05 µM (SW-620): 91%; growth at 0.005 µM (SNB-75 [18]): 75%; growth at 50 µM (SK-MEL-28): 3%; growth at 0.05 µM (MDA-MB-468 [19]): 89%; growth at 0.005 µM (M14): 89%
